From ChEMBL document CHEMBL4024715, “An in vitro and in vivo evaluation of new potential trans-sialidase inhibitors of Trypanosoma cruzi predicted by a computational drug repositioning method” (Eur J Med Chem, 2017) come the findings set out here.

≈ marks a conversion by molar mass, not a printed value. Calls of active or inactive are those of the source. No cut-off for these calls is given here.

Data set [1] has as its target T1, Trans-sialidase (Trypanosoma cruzi) (UniProt Q26964).
T1 sequence (whole entry): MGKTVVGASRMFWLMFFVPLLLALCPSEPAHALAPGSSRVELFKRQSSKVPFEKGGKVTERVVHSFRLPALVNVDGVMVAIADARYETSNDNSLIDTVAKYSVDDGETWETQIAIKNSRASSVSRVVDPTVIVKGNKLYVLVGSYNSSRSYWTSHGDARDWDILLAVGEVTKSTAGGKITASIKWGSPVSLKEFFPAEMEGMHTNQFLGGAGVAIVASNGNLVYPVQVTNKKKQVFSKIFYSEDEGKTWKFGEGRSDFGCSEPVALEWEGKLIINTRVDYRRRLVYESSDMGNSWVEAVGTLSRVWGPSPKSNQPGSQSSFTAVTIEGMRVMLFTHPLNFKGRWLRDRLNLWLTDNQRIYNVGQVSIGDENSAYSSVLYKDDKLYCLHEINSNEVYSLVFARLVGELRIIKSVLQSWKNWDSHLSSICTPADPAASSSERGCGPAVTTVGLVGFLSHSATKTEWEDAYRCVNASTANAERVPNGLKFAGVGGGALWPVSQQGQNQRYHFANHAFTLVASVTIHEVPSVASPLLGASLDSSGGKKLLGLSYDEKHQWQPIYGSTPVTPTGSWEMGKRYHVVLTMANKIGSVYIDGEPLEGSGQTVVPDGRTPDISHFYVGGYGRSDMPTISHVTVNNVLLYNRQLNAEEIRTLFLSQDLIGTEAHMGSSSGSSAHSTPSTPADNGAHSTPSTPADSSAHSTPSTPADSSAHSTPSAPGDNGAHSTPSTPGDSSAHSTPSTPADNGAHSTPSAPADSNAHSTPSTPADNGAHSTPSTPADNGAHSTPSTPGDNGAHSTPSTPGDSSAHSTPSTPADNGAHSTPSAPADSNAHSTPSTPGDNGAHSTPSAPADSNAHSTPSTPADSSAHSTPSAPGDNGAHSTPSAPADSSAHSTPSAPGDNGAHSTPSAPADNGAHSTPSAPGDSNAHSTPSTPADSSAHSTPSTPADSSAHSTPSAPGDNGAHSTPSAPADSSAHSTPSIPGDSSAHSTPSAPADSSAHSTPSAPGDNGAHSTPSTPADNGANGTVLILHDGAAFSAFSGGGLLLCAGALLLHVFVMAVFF
Nature of the data set: Inhibition of Trypanosoma cruzi trans-sialidase at 1 mM using N-acetyllactosamine as substrate in presence of 3'-sialyllactose measured after 15 mins by HPAEC-PAD relative to control. The method, boiled down:
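Purified T. cruzi Ts (300 ng) incubated 15 min at room temperature in 20 mM Tris-HCl pH 7, 30 mM NaCl with 1 mM 3'-sialyllactose donor, 1 mM N-acetyllactosamine acceptor and 1 mM inhibitor. Water-insoluble compounds added from 10 mM DMSO stock; DMSO-only control. Samples diluted 12-fold and analysed by HPAEC-PAD. Inhibition from 3'-sialyl-N-acetyllactosamine relative to total sialylated products, with vs without compound.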

For data set [2], the system named is Trypanosoma cruzi. Nature of the data set: Trypanocidal activity against bloodstream form of Trypanosoma cruzi NINOA infected in NIH mouse assessed as reduction in parasitemia at 100 mg/kg, po measured at 2 to 4 hrs post dose by microscopic method. Type of data set: functional, organism-based. The procedure, abridged:
(§1)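 Groups of five female NIH mice (20-25 g) infected intraperitoneally with 2×10^5 bloodstream trypomastigotes. At peak parasitemia (days 19-24), compounds suspended in 4% gum arabic were given orally, 100 mg/kg total dose. Vehicle-only controls. Tail blood examined microscopically at 2, 4 and 6 h after dosing. Parasitemia reduction scored against trypomastigote counts at each interval.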

In data set [3] the test system is Trypanosoma cruzi. Description: Trypanocidal activity against bloodstream form of Trypanosoma cruzi NINOA infected in NIH mouse assessed as reduction in parasitemia at 100 mg/kg, po measured at 6 hrs post dose by microscopic method. Type of data set: functional, organism-based. The procedure, abridged: as §1
For data set [4], the system named is Trypanosoma cruzi. Description: Trypanocidal activity against trypomastigote stage of Trypanosoma cruzi INC-5 infected in NIH mouse blood assessed as parasite lysis at 50 ug/ml after 24 hrs by optical microscopic method relative to control. It is filed as functional. The method, boiled down: (§2)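 Blood from infected NIH mice was taken by cardiac puncture at peak infection and adjusted to 1×10^6 trypomastigotes/mL. Compounds came from 10 mg/mL DMSO stocks diluted in water; final DMSO below 1%. Incubation was 24 h at 4 °C. Controls were DMSO/H₂O 1:99, untreated blood and reference drug. Trypomastigotes in 5 µL blood were counted by the Brener method at 40×. Percent lysis was taken versus the negative control, with three runs per strain.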

Data set [5] has as its system Trypanosoma cruzi. Description: Trypanocidal activity against trypomastigote stage of Trypanosoma cruzi INC-5 infected in NIH mouse blood after 24 hrs by optical microscopic method. It is filed as functional. As to conditions: INC-5, Blood.
Data set [6] concerns Trypanosoma cruzi. Description: Trypanocidal activity against trypomastigote stage of Trypanosoma cruzi NINOA infected in NIH mouse blood assessed as parasite lysis at 50 ug/ml after 24 hrs by optical microscopic method relative to control. Type of data set: functional. The method, boiled down: as §2
The test system of data set [7] is Trypanosoma cruzi. Nature of the data set: Trypanocidal activity against trypomastigote stage of Trypanosoma cruzi NINOA infected in NIH mouse blood after 24 hrs by optical microscopic method.
The test system of data set [8] is Trypanosoma cruzi. Description: Trypanocidal activity against bloodstream form of Trypanosoma cruzi INC-5 infected in NIH mouse assessed as reduction in parasitemia at 100 mg/kg, po measured up to 6 hrs post dose by microscopic method. Type of data set: functional, organism-based. The procedure, abridged:
as §1

The subject of data set [9] is Trypanosoma cruzi. Nature of the data set: Trypanocidal activity against bloodstream form of Trypanosoma cruzi NINOA infected in NIH mouse assessed as reduction in parasitemia at 100 mg/kg, po measured up to 6 hrs post dose by microscopic method. Type of data set: functional, organism-based. The method, boiled down: as §1
Data set [10] relates to Trypanosoma cruzi. Description: Trypanocidal activity against bloodstream form of Trypanosoma cruzi INC-5 infected in NIH mouse assessed as reduction in parasitemia at 100 mg/kg, po measured at 2 to 4 hrs post dose by microscopic method. Type of data set: functional, organism-based. The procedure, abridged:
as §1

The test system of data set [11] is Trypanosoma cruzi. Description: Trypanocidal activity against bloodstream form of Trypanosoma cruzi INC-5 infected in NIH mouse assessed as reduction in parasitemia at 100 mg/kg, po measured at 6 hrs post dose by microscopic method. Type of data set: functional, organism-based. The method, boiled down:
as §1

A short description of data set [12]: Solubility of the compound in water. It is filed as physicochemical. To be noted: buffer.
Data set [13] has as its system Trypanosoma cruzi. Nature of the data set: Trypanocidal activity against bloodstream form of Trypanosoma cruzi NINOA infected in NIH mouse assessed as reduction in parasitemia at 100 mg/kg, po measured at 4 hrs post dose by microscopic method relative to control. It is filed as functional. Set-up: scale not given: the % may be the effect or the level left. The procedure, abridged: as §1

For `NC(=O)c1cc[n+](CC2=C(C(=O)[O-])N3C(=O)[C@@H](NC(=O)[C@@H](c4ccccc4)S(=O)(=O)O)[C@H]3SC2)cc1`, in data set [1], the inhibition entry is “inactive”. Further, the result in [2] was Active. The outcome in data set [3] was inactive.

Take `O=C(Cn1ccnc1[N+](=O)[O-])NCc1ccccc1` [BENZNIDAZOLE]: the Activity in data set [4] was determined as 56%; in [6], 69%. Further, the LC50 in data set [5] came to 40.6 µg/mL (≈ 156 µM); in data set [7], 46.6 µg/mL (≈ 179 µM). The result in [8] and in [9] was Active.

As for `CCN1CCN(C(=O)N[C@@H](C(=O)N[C@@H]2C(=O)N3C(C(=O)[O-])=C(CSc4nnnn4C)CS[C@H]23)c2ccc(O)cc2)C(=O)C1=O.[Na+]` [CEFOPERAZONE SODIUM], the values for the Activity in data set [4] and in data set [6] were 71% and 64%, respectively. Besides, the median lethal concentration (LC50) in [5] was 23 µg/mL; in data set [7], 25.8 µg/mL. Further, in data set [1], the inhibition came to 10.1%. Moreover, the result in [10] and in [2] was Active. For the same compound, the outcome in [11] and in data set [3] was inactive.

For the compound `NC(=O)c1cc[n+](CC2=C(C(=O)[O-])N3C(=O)[C@@H](NC(=O)[C@@H](c4ccccc4)S(=O)(=O)[O-])[C@H]3SC2)cc1.[Na+]` [CEFSULODIN SODIUM], the Activity in data set [4] is 14%; in data set [6], 87%. The LC50 in data set [7] is 16.6 µg/mL.

As for `COc1cc2nc(N3CCN(C(=O)C4COc5ccccc5O4)CC3)nc(N)c2cc1OC.CS(=O)(=O)O` (stereo not given) [DOXAZOSIN MESYLATE], the Activity in data set [4] is 89%; in [6] it was 97%. In addition, the results for the 50% lethal concentration (LC50) in data set [5] and in [7] were 14.7 µg/mL and 12.9 µg/mL, respectively. The inhibition in data set [1] was 5.3%. Further, the solubility result in data set [12] is “Insoluble”.

Consider `COC(=O)Nc1nc2cc(C(=O)c3ccc(F)cc3)ccc2[nH]1` [FLUBENDAZOLE], for which the Activity is recorded as 42% in data set [4] and 41% in data set [6]. Also, the inhibition result in [1] was “inactive”. Also, the solubility result in data set [12] is given as “Insoluble”.

Regarding `O=C(O)C(O)C(O)C(=O)O.O=C(c1ccc(F)cc1)C1CCN(CCn2c(=O)[nH]c3ccccc3c2=O)CC1` [KETANSERIN TARTRATE], the Activity in [4] turned out to be 73%; in data set [6], 89%. Moreover, the LC50 in data set [5] worked out at 18.4 µg/mL; in data set [7], 13.6 µg/mL.

Regarding `CC1CS(=O)(=O)CCN1/N=C/c1ccc([N+](=O)[O-])o1` (stereo not given) [NIFURTIMOX], the Activity in data set [4] is given as 51%; in data set [6] it was 66%.

As to `O=C(O)c1cc(/N=N/c2ccc(S(=O)(=O)Nc3ccccn3)cc2)ccc1O` [SULFASALAZINE], the Activity in data set [4] came out at 10%; in data set [6], 92%; in [13], 60%. The LC50 in data set [7] was determined as 19.3 µg/mL (≈ 48.4 µM). Besides, the inhibition in data set [1] worked out at 37.6%. Besides, in data set [2], the outcome was Active. The outcome in data set [3] was inactive. Further, the solubility result in data set [12] was “Insoluble”.

Regarding `CC(C)(C)c1ccc(C(O)CCCN2CCC(C(O)(c3ccccc3)c3ccccc3)CC2)cc1` (stereo not given) [TERFENADINE], the Activity in [4] and in [6] was 100% each time. Besides, the LC50 came out at 4.5 µg/mL (≈ 9.54 µM) in data set [5] and 16.3 µg/mL (≈ 34.6 µM) in data set [7]. In data set [1], the inhibition worked out at 8.2%. The outcome in [10] and in data set [2] was Active. Besides, the outcome in data set [11] and in [3] was inactive. Moreover, the solubility result in data set [12] was “Insoluble”.

By inhibition is commonly meant the change of the read-out against control, counted positive when it falls. The LC50 is the concentration lethal to half of the exposed cells or organisms.
